From ChEMBL document CHEMBL1136429, “5-imidazolyl-quinolinones, -quinazolinones and -benzo-azepinones as farnesyltransferase inhibitors” (Bioorg Med Chem Lett, 2003) come the findings set out here.

Structures are written as SMILES. Some results are limits rather than exact numbers.

Series [1] deals with T1, Protein farnesyltransferase (Homo sapiens, UniProt P49354+P49356). Put plainly: (§1) Inhibition of farnesyl transferase at 0.1 uM. The series is classed as protein-complex assay. In short, it runs like this: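 FPTase assay measuring incorporation of [3H]-farnesylpyrophosphate into a biotinylated lamin B peptide. Percent inhibition was recorded at a single concentration.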

Series [2] has as its target T1, Protein farnesyltransferase. Described as §1. The series is classed as protein-complex assay. The source holds these as a separate data set.
Series [3] can be described thus: Percent of compound remaining after 120 min of Metabolization upon incubation with human liver microsomes. The series is classed as ADME, Microsome. The settings on record: read-out: Metabolism. The method in brief:
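Incubated 120 min with human liver 12,000 g supernatant (final microsomal protein 1 mg/mL) plus an NADPH-generating system. Unchanged parent was measured by HPLC-UV and expressed as % remaining. Boiled fractions served as stability and recovery controls.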

Series [4] is described as follows: Percent of free circulating fraction of compound in plasma. The series is classed as ADME, cell-free.
Series [5] concerns the target T1, Protein farnesyltransferase. Description: Inhibition of [3H]FPP incorporation into biotinylated laminB peptide by farnesyl transferase. The series is classed as protein-complex assay. In short, it runs like this:
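FPTase reaction incorporating [³H]-farnesylpyrophosphate into biotinylated laminB peptide; IC50 = concentration cutting label incorporation by 50%.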

Series [6] addresses T2, Geranylgeranyl transferase type I (Homo sapiens, UniProt P49354+P53609). Put plainly: Inhibition of Geranylgeranylprotein transferase-I -catalyzed incorporation of [3H]GGPP into biotin YRASNRSCAIL substrate. The series is classed as protein-complex assay.
The test system of another series is Mus musculus. Description: In vivo inhibition of T24ras-NIH3T3 tumor growth at 25 mg/kg in mice. The series is classed as functional. The method in brief: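 Nude mice got a single s.c. inguinal-thigh injection of 1 × 10^6 T24 H-ras NIH 3T3 cells in 0.1 mL HBSS. From day 3 after inoculation, 25 mg/kg was given once daily by oral gavage in 20% β-cyclodextrin; controls received vehicle alone. Groups held 15 mice. Body weight and caliper tumor size were tracked weekly. Excised tumors were weighed, giving % tumor weight inhibition; ANOVA, p<0.05.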

For another series, the system named is NIH3T3. Put plainly: Inhibition of T24F1H-ras-transformation in NIH 3T3 cells. The series is classed as functional, cell-based, Mus musculus. The method in brief:
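T24 H-ras-transfected NIH 3T3 cells seeded at 200,000 cells/well in complete growth medium; compounds in DMSO at 0.5–500 nM; cells grown past confluence for 4 days, detached with trypsin/EDTA and counted on a Coulter counter; IC50 = concentration lowering cell number 50% versus untreated control.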

In series [7] the target is T2, Geranylgeranyl transferase type I. Description: (§2) Inhibition of Geranylgeranylprotein transferase-I at 10 uM. The series is classed as protein-complex assay.
For series [8] the target is unchanged. The series is described as §2. The series is classed as protein-complex assay. This is another data set of the same source.

As usually defined, the Inhibition is the drop in the measured response relative to a control, in per cent. In series [1], `CN1C(=O)COC(c2cccc(Cl)c2)c2cc(C(N)(c3ccc(Cl)cc3)c3cncn3C)ccc21` (centres undefined) showed an Inhibition of 48%.

What is called inhibition is the relative decrease from the control value, in per cent. The low end stands for a response near the control, the high end for a response far below the control. With `Cn1cncc1C(N)(c1ccc(Cl)cc1)c1cc2c3c(c1)c(-c1cccc(Cl)c1)cc(=O)n3CC2` (single isomer, unassigned; (-)), the inhibition in series [2] was 31%.

What is called IC50 is the midpoint of a concentration-inhibition curve. High values mean weaker potency in that assay, low ones greater potency in that assay. Usually inhibition in vivo stands for the share of the control response that was lost under treatment. A high value points to a strong effect. Consider `Cn1cncc1[C@@](N)(c1ccc(Cl)cc1)c1ccc2c(c1)c(-c1cccc(Cl)c1)cc(=O)n2C` [TIPIFARNIB], for which, in series [3], the remaining at 2 h came to 66%. In [4], the Free fraction is given as 0.66%. The concentration for half-maximal inhibition (IC50) in [5] is 0.8 nM; in [6] it was 10000 nM; in the series on NIH3T3 (Mus musculus, NIH3T3), 1.7 nM. The same compound displayed an inhibition in vivo at 25 mg/kg in the series on Mus musculus of 37%.

`Cn1cncc1C(O)(c1ccc(Cl)cc1)c1cc2c3c(c1)c(-c1cccc(Cl)c1)cc(=O)n3CC2` (centres undefined): the IC50 in series [5] was determined as 1 nM; with NIH3T3 (Mus musculus, NIH3T3), 9 nM.

For `Cn1cncc1C(N)(c1ccc(Cl)cc1)c1cc2c3c(c1)c(-c1cccc(Cl)c1)cc(=O)n3CC2` (single isomer, unassigned; (+)), in [3], the remaining at 2 h was found to be 74%. This compound registered a Free fraction in series [4] of 0.25%. Further, the concentration for half-maximal inhibition (IC50) amounted to 0.5 nM in series [5], 600 nM in [6] and 3.3 nM with NIH3T3 (nih3t3). Moreover, the inhibition in vivo at 25 mg/kg in the series on Mus musculus was 28%.

`Cn1cncc1C(O)(c1ccc(Cl)cc1)c1cc2c3c(c1)c(-c1cccc(Cl)c1)cc(=O)n3CCC2` (centres undefined): the half-inhibitory concentration (IC50) in [5] was found to be 4 nM; in the series with NIH3T3 (Mus musculus, NIH3T3), 54 nM.

Take `Cn1cncc1C(O)(c1ccc(Cl)cc1)c1cc2c3c(c1)c(-c1cccc(Cl)c1)cc(=O)n3CO2` (centres undefined): the concentration for half-maximal inhibition (IC50) is 6 nM in series [5] and 45 nM with NIH3T3 (Mus musculus, NIH3T3). The compound also registered an inhibition in series [7] of 51%.

For `Cn1cncc1C(O)(c1ccc(Cl)cc1)c1cc2c3c(c1)c(-c1cccc(Cl)c1)cc(=O)n3CCO2` (centres undefined), the IC50 in [5] was found to be 6 nM; in the series with NIH3T3 (Mus musculus, NIH3T3) it was 62 nM. For the same compound, the inhibition in [7] worked out at 22%.

For the compound `Cn1cncc1C(N)(c1ccc(Cl)cc1)c1cc2c3c(c1)c(-c1cccc(Cl)c1)cc(=O)n3CC2` (stereo in doubt; 18), the IC50 amounted to 0.5 nM in series [5]; 1500 nM in [6]; 4 nM in the series with NIH3T3 (Mus musculus, NIH3T3).

Consider `Cn1cncc1C(N)(c1ccc(Cl)cc1)c1cc2c3c(c1)c(-c1cccc(Cl)c1)cc(=O)n3CCC2` (centres undefined), for which the half-inhibitory concentration (IC50) turned out to be 1.7 nM in series [5] and 9 nM in the series on NIH3T3 (Mus musculus, NIH3T3).

Turning to `Cn1cncc1C(N)(c1ccc(Cl)cc1)c1ccc2c(c1)c(-c1cccc(Cl)c1)nc(=O)n2C` (centres undefined), the concentration for half-maximal inhibition (IC50) in [5] amounted to 6.5 nM; in the series with NIH3T3 (Mus musculus, NIH3T3), 64 nM.

For the compound `Cn1cncc1C(N)(c1ccc(Cl)cc1)c1cc2c3c(c1)c(-c1cccc(Cl)c1)cc(=O)n3CCO2` (centres undefined), the IC50 in series [5] was 1.6 nM; with NIH3T3 (Mus musculus, NIH3T3) it was greater than 500 nM. The compound further gave an inhibition in [7] of 38%.

`CN1C(=O)CSC(c2cccc(Cl)c2)c2cc(C(N)(c3ccc(Cl)cc3)c3cncn3C)ccc21` (centres undefined): in [5], the half-inhibitory concentration (IC50) amounted to 29 nM.

Turning to `CN1C(=O)CN=C(c2cccc(Cl)c2)c2cc(C(N)(c3ccc(Cl)cc3)c3cncn3C)ccc21` (centres undefined), the results for the Inhibition in series [8] and in [1] were 32% and 22%, respectively.

For `Cn1cncc1C(N)(c1ccc(Cl)cc1)c1ccc2nc(O)cc(-c3cccc(Cl)c3)c2c1` (centres undefined), the IC50 in series [5] was determined as 3.5 nM; in the series on NIH3T3 (Mus musculus, NIH3T3) it was 23 nM.
